Test results: article PMC8190911 (ACS Omega, 2021)

Columns and labels:
rat splenic lymphocytes = assay: Splenic lymphocyte proliferation with Con-A and HU; type: cell-based; settings: HU 50 μM, rutin or gallic acid 10 μM, Con-A 5 μg/mL, 48 h, MTT
In short: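 Spleens were taken aseptically from control rats into incomplete RPMI and minced through a strainer. Erythrocytes were lysed with 155 mM NH4Cl, 12 mM NaHCO3 and 0.1 mM EDTA, and the cells were washed and resuspended in complete RPMI. Cells were seeded at 2.5 × 10^4 per well, pretreated with test compound plus HU for 1 h at 37 °C, then stimulated with Con-A for 48 h. MTT (2.5 mg/mL, 20 μL) was added for 4 h and absorbance read at 570 nm. Groups were compared by Student's t-test.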

[1] = molecular target: urease from Canavalin ensiformis (jack bean) (Canavalia ensiformis, UniProt P07374); assay: Inhibition of urease activity; type: biochemical
[2] = molecular target: T1, horseradish peroxidase (HRP) (Armoracia rusticana, UniProt P00433); assay: Inhibition of HRP activity; type: biochemical
T1 sequence (P00433 31-338 limits assumed): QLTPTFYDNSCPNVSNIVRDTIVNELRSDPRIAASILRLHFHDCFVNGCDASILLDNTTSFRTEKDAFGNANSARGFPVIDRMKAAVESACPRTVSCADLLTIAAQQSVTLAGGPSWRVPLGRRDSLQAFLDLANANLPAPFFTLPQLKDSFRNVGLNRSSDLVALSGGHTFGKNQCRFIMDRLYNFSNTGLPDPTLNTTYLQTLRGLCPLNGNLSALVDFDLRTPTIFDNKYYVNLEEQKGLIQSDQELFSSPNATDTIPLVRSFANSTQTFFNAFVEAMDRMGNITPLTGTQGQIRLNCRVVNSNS
In short: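 HRP (10 μL) combined with test compound (10 μL, 250–1000 μM) and 100 μL TMB. Reaction started with 0.03% (v/v) H2O2. The blue oxidised TMB product was read at 655 nm and % inhibition calculated against uninhibited activity. Sodium azide at 1000 μM served as reference inhibitor. Performed in triplicate.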

OATP1B3 = settings: read-out: IC50, inhibition of OATP1B3-mediated transport of CCK-8; ref Li et al.; cited from earlier work
[3] = rat; cited from earlier work
red blood cells = assay: Hemolysis assay on rat RBCs; type: cell-based; settings: up to 1 mg/mL, 30 min at 37 °C
In short: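 Blood from control rats drawn into aqueous EDTA and spun at 8000 rpm for 10 min. RBCs washed three times in PBS (pH 7.4) and diluted 1:10. Diluted cells (100 μL) mixed with 900 μL PBS containing test compound at 0.1 to 1 mg/mL. Blank PBS served as negative control and 1% Triton X-100 as positive control. Incubated 30 min at 37 °C with shaking, spun at 4 °C, supernatant absorbance read at 540 nm. % hemolysis scaled between the PBS and Triton absorbances.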

CYP2E1 = settings: cited from earlier work
[4] = at the concentration range of 250–1000 μM

Sequence of urease from Canavalin ensiformis (jack bean) (P07374 whole entry, looked up): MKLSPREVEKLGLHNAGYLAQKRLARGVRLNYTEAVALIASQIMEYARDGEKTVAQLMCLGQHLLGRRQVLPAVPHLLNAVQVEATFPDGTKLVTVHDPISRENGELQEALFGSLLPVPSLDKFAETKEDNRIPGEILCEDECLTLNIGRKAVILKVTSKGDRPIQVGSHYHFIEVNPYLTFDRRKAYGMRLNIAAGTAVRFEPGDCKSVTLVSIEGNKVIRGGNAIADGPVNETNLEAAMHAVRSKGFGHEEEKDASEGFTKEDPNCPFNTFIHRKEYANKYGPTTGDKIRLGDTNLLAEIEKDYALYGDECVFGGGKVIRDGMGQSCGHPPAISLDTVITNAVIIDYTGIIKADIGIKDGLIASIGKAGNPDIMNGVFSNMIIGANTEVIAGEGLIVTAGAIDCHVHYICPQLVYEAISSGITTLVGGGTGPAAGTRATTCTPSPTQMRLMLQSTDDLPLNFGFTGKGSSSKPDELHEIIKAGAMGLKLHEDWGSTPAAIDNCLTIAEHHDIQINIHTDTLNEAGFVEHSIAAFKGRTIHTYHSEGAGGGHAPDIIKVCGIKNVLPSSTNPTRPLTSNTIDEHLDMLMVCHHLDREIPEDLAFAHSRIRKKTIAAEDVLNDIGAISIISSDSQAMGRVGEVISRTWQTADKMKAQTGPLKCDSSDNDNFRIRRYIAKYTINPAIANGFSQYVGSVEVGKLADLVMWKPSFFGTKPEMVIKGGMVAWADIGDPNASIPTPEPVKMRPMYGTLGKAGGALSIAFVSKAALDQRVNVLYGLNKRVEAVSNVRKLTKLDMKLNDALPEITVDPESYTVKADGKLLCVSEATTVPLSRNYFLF

Compound	effect on proliferation of lymphocytes (rat splenic lymphocytes)	IC50 [1] [µM]	inhibition of HRP [2, 4]	IC50 (OATP1B3) [µM]	effect on oral exposure of rosuvastatin [3]	RBCs lysis (% Hb released relative to positive and negative controls) (red blood cells) [%]	effect on expression of CYP2E1 (CYP2E1)	inhibition of HRP ([2]; at a concentration of 1000 μM) [%]
NC(=O)NO [HU, Hydroxyurea, reference compound]	decreased							
O=C(O)c1cc(O)c(O)c(O)c1 [gallic acid]	significantly elevated the proliferation of lymphocytes	635	53–70%	1.6	augmented the oral exposure of rosuvastatin			
C[C@@H]1O[C@@H](OC[C@H]2O[C@@H](Oc3c(-c4ccc(O)c(O)c4)oc4cc(O)cc(O)c4c3=O)[C@H](O)[C@@H](O)[C@@H]2O)[C@H](O)[C@H](O)[C@H]1O [rutin, Rutin]	no considerable influence	780	40–64%			≤ 5	enhanced its expression	
[N-]=[N+]=[N-].[Na+] [sodium azide, reference compound]								97
